Results taken from ChEMBL document CHEMBL4190249, “Antiproliferative and apoptotic activities of sequence-specific histone acetyltransferase inhibitors” (Eur J Med Chem, 2017).
Activity calls are given as the source filed them. The calls are words filed in the database; no cut-off is given here.

Experiments:
[1] = test system: SW-620; assay: Antiproliferative activity against human SW620 cells harboring p53 mutant assessed as cell viability at 10 uM after 96 hrs by WST8 assay relative to control; format: functional; settings: SW-620, 96 h, read-out: Activity
Summary of the method: (§1)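 Cells seeded at 5×10^3 per well and grown 24 h at 37°C, 5% CO2. A549 medium was DMEM with 10% FBS and 2 mM L-glutamine. SW620 medium had 10% FBS and 1% penicillin/streptomycin. Medium was then replaced with conjugate at 0.1, 1, 5 or 10 μM for 96 h. WST-8 reagent was added and absorbance read at 450 nm. Results are mean ± SD.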

[2] = test system: dsDNA; assay: Binding affinity to 5'-ACTTATTCCATATAGA-3'/3'-TGAATAAGGTATATCT-5' dsDNA (unknown origin) assessed as change in melting temperature at 2.5 uM by spectrophotometric method; format: nucleic-acid assay
[3] = test system: dsDNA; assay: Binding affinity to 5'-ACTTATCCACTATAGA-3'/3'-TGAATAGGTGATATCT-5' dsDNA (unknown origin) assessed as change in melting temperature at 2.5 uM by spectrophotometric method; format: nucleic-acid assay
[4] = target: Histone acetyltransferase p300 (Homo sapiens, UniProt Q09472); assay: Inhibition of p300 (unknown origin) using H3 peptide and acetyl-coA as substrate by fluorometric assay
Summary of the method: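 Fluorometric HAT kit assay with recombinant p300 core domain as enzyme and acetyl-CoA plus H3 histone peptide as substrates. Effectors were tested at 1 and 5 μM. HeLa nuclear extract served as positive control, and 0.5% DMSO was set as 100% activity.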

[5] = test system: A549; assay: Antiproliferative activity against human A549 cells after 96 hrs by WST8 assay; format: functional, cell-based; summary of the method: as §1
[6] = target: Cellular tumor antigen p53 (Homo sapiens) (UniProt P04637); assay: Activation of p53 in human A549 cells assessed as upregulation of SPATA18 gene expression at 2 uM after 48 hrs by microarray analysis relative to control; format: cell-based
Summary of the method: (§2)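 A549 cells plated at 2×10^5 cells/well, treated 48 h at 2 μM, with DMSO vehicle as control. Whole-genome transcriptional profiling followed the manufacturer's protocol. Total RNA integrity was checked by Bioanalyzer before arraying.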

[7] = target: Cellular tumor antigen p53 (Homo sapiens) (UniProt P04637); assay: Activation of p53 in human A549 cells assessed as upregulation of EDA2R gene expression at 2 uM after 48 hrs by microarray analysis relative to control; format: cell-based; summary of the method: as §2
[8] = test system: A549; assay: Upregulation of ABCA12 gene expression in human A549 cells at 2 uM after 48 hrs by microarray analysis relative to control; format: functional; summary of the method: as §2
[9] = target: Cellular tumor antigen p53 (Homo sapiens) (UniProt P04637); assay: Activation of p53 in human A549 cells assessed as upregulation of BTG2 gene expression at 2 uM after 48 hrs by microarray analysis relative to control; format: cell-based; summary of the method: as §2
[10] = test system: A549; assay: Upregulation of MIR3189 gene expression in human A549 cells at 2 uM after 48 hrs by microarray analysis relative to control; format: functional; summary of the method: as §2
[11] = test system: A549; assay: Upregulation of CDKN1A gene expression in human A549 cells at 2 uM after 48 hrs by microarray analysis relative to control; format: functional; summary of the method: as §2
[12] = test system: A549; assay: Upregulation of SULF2 gene expression in human A549 cells at 2 uM after 48 hrs by microarray analysis relative to control; format: functional; summary of the method: as §2
[13] = test system: A549; assay: Upregulation of WDR63 gene expression in human A549 cells at 2 uM after 48 hrs by microarray analysis relative to control; format: functional; summary of the method: as §2
[14] = target: Cellular tumor antigen p53 (Homo sapiens) (UniProt P04637); assay: Activation of p53 in human A549 cells assessed as upregulation of FDXR gene expression at 2 uM after 48 hrs by microarray analysis relative to control; format: cell-based; summary of the method: as §2
[15] = target: Cellular tumor antigen p53 (Homo sapiens) (UniProt P04637); assay: Activation of p53 in human A549 cells assessed as upregulation of MDM2 gene expression at 2 uM after 48 hrs by microarray analysis relative to control; format: cell-based; summary of the method: as §2
[16] = test system: A549; assay: Upregulation of UIMC1 gene expression in human A549 cells at 2 uM after 48 hrs by microarray analysis relative to control; format: functional; summary of the method: as §2
[17] = test system: A549; assay: Upregulation of MIR4713 gene expression in human A549 cells at 2 uM after 48 hrs by microarray analysis relative to control; format: functional; summary of the method: as §2
[18] = target: Cellular tumor antigen p53 (Homo sapiens) (UniProt P04637); assay: Activation of p53 in human A549 cells assessed as upregulation of SESN1 gene expression at 2 uM after 48 hrs by microarray analysis relative to control; format: cell-based; summary of the method: as §2
[19] = test system: A549; assay: Upregulation of SCARNA7 gene expression in human A549 cells at 2 uM after 48 hrs by microarray analysis relative to control; format: functional; summary of the method: as §2
[20] = test system: A549; assay: Upregulation of MIR3685 gene expression in human A549 cells at 2 uM after 48 hrs by microarray analysis relative to control; format: functional; summary of the method: as §2
[21] = target: Cellular tumor antigen p53 (Homo sapiens) (UniProt P04637); assay: Activation of p53 in human A549 cells assessed as upregulation of CYFIP2 gene expression at 2 uM after 48 hrs by microarray analysis relative to control; format: cell-based; summary of the method: as §2
[22] = test system: A549; assay: Upregulation of POLH gene expression in human A549 cells at 2 uM after 48 hrs by microarray analysis relative to control; format: functional; summary of the method: as §2
[23] = target: Cellular tumor antigen p53 (Homo sapiens) (UniProt P04637); assay: Activation of p53 in human A549 cells assessed as upregulation of TP53INP1 gene expression at 2 uM after 48 hrs by microarray analysis relative to control; format: cell-based; summary of the method: as §2
[24] = target: Cellular tumor antigen p53 (Homo sapiens) (UniProt P04637); assay: Activation of p53 in human A549 cells assessed as upregulation of CD70 gene expression at 2 uM after 48 hrs by microarray analysis relative to control; format: cell-based; summary of the method: as §2
[25] = target: Cellular tumor antigen p53 (Homo sapiens) (UniProt P04637); assay: Activation of p53 in human A549 cells assessed as upregulation of FAS gene expression at 2 uM after 48 hrs by microarray analysis relative to control; format: cell-based; summary of the method: as §2
[26] = test system: A549; assay: Upregulation of GDF15 gene expression in human A549 cells at 2 uM after 48 hrs by microarray analysis relative to control; format: functional; summary of the method: as §2
[27] = test system: A549; assay: Upregulation of GAS6-AS1 gene expression in human A549 cells at 2 uM after 48 hrs by microarray analysis relative to control; format: functional; summary of the method: as §2
[28] = test system: A549; assay: Upregulation of ANKRD1 gene expression in human A549 cells at 2 uM after 48 hrs by microarray analysis relative to control; format: functional; summary of the method: as §2
[29] = target: Cellular tumor antigen p53 (Homo sapiens) (UniProt P04637); assay: Activation of p53 in human A549 cells assessed as upregulation of DDB2 gene expression at 2 uM after 48 hrs by microarray analysis relative to control; format: cell-based; summary of the method: as §2
[30] = test system: A549; assay: Upregulation of NEFL gene expression in human A549 cells at 2 uM after 48 hrs by microarray analysis relative to control; format: functional; summary of the method: as §2
[31] = test system: A549; assay: Downregulation of SNORA9 gene expression in human A549 cells at 2 uM after 48 hrs by microarray analysis relative to control; format: functional; summary of the method: as §2
[32] = test system: A549; assay: Downregulation of ALDH1L2 gene expression in human A549 cells at 2 uM after 48 hrs by microarray analysis relative to control; format: functional; summary of the method: as §2
[33] = target: Cellular tumor antigen p53 (Homo sapiens) (UniProt P04637); assay: Activation of p53 in human A549 cells assessed as downregulation of CARS gene expression at 2 uM after 48 hrs by microarray analysis relative to control; format: cell-based; summary of the method: as §2
[34] = test system: A549; assay: Downregulation of ASNS gene expression in human A549 cells at 2 uM after 48 hrs by microarray analysis relative to control; format: functional; summary of the method: as §2
[35] = test system: A549; assay: Downregulation of TAS2R30 gene expression in human A549 cells at 2 uM after 48 hrs by microarray analysis relative to control; format: functional; summary of the method: as §2
[36] = target: Cellular tumor antigen p53 (Homo sapiens) (UniProt P04637); assay: Activation of p53 in human A549 cells assessed as downregulation of STC2 gene expression at 2 uM after 48 hrs by microarray analysis relative to control; format: cell-based; summary of the method: as §2
[37] = test system: A549; assay: Downregulation of ULBP1 gene expression in human A549 cells at 2 uM after 48 hrs by microarray analysis relative to control; format: functional; summary of the method: as §2
[38] = test system: A549; assay: Downregulation of GUSBP3 gene expression in human A549 cells at 2 uM after 48 hrs by microarray analysis relative to control; format: functional; summary of the method: as §2
[39] = target: Cellular tumor antigen p53 (Homo sapiens) (UniProt P04637); assay: Activation of p53 in human A549 cells assessed as downregulation of CHAC1 gene expression at 2 uM after 48 hrs by microarray analysis relative to control; format: cell-based; summary of the method: as §2
[40] = test system: A549; assay: Induction of apoptosis in human A549 cells at 2 uM after 48 hrs by Annexin V-FITC/ethidium homodimer-3/Hoechst 33342 staining based fluorescence microscopic method; format: functional, cell-based
Summary of the method: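 A549 cells seeded in chamber slides at 2×10^4 cells/well and exposed to 2 μM for 48 h; vehicle control 0.1% DMSO. Cells were washed in binding buffer and stained with FITC-annexin V (apoptotic), ethidium homodimer III (necrotic) and Hoechst 33342 (all nuclei), then imaged by confocal fluorescence microscopy.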

[41] = test system: MV4-11; assay: Antiproliferative activity against human MV4-11 cells harboring wild type p53 after 96 hrs by WST8 assay; format: functional, cell-based; settings: MV4-11, 96 h
[42] = test system: MDA-MB-231; assay: Antiproliferative activity against human MDA-MB-231 cells harboring p53 mutant assessed as cell viability at 10 uM after 96 hrs by WST8 assay relative to control; format: functional; settings: MDA-MB-231, 96 h, read-out: Activity

Cellular tumor antigen p53 (Homo sapiens), sequence (P04637 whole entry, looked up): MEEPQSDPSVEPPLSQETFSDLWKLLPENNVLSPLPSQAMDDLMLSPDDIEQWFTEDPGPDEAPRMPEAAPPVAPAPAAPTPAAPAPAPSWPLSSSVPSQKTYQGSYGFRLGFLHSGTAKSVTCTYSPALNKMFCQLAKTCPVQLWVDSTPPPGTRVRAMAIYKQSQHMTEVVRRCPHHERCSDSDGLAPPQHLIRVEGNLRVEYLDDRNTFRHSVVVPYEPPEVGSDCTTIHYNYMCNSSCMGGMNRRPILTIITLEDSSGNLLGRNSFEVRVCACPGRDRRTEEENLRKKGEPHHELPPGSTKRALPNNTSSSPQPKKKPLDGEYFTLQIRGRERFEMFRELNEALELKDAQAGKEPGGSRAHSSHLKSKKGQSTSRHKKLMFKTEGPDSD
Histone acetyltransferase p300, sequence (Q09472 whole entry, the tested form may be a part): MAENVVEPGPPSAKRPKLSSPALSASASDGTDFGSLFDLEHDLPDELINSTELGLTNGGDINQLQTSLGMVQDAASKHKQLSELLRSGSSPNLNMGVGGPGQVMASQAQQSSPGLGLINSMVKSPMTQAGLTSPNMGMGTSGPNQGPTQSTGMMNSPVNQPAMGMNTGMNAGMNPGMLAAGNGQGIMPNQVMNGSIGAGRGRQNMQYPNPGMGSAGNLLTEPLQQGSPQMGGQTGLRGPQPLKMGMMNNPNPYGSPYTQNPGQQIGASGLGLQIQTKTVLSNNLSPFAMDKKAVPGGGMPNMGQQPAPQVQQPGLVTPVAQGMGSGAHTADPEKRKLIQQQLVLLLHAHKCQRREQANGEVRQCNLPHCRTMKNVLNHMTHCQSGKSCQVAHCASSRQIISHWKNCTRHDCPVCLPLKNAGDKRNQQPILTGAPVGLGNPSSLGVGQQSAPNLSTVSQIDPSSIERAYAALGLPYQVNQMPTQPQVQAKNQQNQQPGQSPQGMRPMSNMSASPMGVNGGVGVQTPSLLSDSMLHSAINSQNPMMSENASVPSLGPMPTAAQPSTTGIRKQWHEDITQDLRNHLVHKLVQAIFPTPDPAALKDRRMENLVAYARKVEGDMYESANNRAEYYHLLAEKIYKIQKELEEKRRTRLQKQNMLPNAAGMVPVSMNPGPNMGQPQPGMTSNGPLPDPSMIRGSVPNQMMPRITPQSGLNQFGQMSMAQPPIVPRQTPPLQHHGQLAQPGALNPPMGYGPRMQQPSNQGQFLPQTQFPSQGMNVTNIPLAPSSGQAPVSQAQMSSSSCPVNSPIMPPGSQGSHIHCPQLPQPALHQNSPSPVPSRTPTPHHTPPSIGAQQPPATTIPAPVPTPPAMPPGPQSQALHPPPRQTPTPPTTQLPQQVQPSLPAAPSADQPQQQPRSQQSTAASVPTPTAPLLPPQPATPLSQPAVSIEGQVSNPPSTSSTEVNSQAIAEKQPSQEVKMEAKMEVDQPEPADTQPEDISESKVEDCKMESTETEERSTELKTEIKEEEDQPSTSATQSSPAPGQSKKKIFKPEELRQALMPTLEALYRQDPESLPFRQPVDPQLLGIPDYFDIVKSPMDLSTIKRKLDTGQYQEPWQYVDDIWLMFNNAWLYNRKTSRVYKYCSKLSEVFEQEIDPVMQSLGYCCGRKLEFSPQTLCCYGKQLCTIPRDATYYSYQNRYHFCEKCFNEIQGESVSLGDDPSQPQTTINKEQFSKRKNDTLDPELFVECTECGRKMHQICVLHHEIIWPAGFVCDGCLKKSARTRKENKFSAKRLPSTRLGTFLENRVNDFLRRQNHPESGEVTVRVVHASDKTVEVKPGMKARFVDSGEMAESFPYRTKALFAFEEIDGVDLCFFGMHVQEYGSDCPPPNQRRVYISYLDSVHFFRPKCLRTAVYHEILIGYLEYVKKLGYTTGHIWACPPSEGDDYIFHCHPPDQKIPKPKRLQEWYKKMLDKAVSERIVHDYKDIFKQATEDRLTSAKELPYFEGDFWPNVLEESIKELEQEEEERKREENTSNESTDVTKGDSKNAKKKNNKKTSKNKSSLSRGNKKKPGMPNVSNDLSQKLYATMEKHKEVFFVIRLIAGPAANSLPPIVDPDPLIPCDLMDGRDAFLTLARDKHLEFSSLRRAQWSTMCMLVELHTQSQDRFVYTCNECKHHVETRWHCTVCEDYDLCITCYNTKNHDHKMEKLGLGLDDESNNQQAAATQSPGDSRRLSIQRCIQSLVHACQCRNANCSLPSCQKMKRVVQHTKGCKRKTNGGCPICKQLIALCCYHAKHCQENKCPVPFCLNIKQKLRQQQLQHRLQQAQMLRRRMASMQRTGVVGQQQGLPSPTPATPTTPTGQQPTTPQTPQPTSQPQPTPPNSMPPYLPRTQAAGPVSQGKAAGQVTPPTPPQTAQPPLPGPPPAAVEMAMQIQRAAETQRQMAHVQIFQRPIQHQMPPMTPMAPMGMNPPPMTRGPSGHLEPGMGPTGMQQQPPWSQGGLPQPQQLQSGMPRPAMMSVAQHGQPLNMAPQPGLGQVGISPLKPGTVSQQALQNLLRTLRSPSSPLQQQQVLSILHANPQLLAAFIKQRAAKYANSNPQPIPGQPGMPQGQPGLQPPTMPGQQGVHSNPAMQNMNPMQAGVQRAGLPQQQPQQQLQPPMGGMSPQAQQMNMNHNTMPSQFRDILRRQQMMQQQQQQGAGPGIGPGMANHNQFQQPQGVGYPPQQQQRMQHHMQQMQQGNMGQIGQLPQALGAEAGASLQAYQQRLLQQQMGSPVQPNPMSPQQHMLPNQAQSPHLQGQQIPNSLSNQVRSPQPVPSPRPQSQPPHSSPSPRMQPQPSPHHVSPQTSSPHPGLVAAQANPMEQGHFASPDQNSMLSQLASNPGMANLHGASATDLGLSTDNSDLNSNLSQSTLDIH

SMILES: CC1=NN(c2ccc(C(=O)NCCOCCOCC(=O)NCCC(=O)Nc3cc(C(=O)Nc4cn(C)c(C(=O)Nc5cn(C)c(C(=O)Nc6cc(C(=O)NCCCC(=O)Nc7cc(C(=O)Nc8cc(C(=O)Nc9cc(C(=O)Nc%10cc(C(=O)NCCCN(C)C)n(C)c%10)n(C)c9)n(C)c8)n(C)c7)n(C)c6)n5)n4)n(C)c3)cc2)C(=O)/C1=C/c1ccc(-c2cc(C)c(C)cc2[N+](=O)[O-])o1
- viability at 10 µM [1]: 78.4%
- ΔTm [2]: 18.1 °C
- ΔTm [3]: 11.5 °C
- IC50 [4]: 3900 to 4200 nM
- Activity [5]: Dose-dependent effect
- IC50 ([5]; A549, 96 h): 1800 nM
- fold change (FC) [6]: 2.98
- fold change (FC) [7]: 2.53
- fold change (FC) [8]: 2.42
- fold change (FC) [9]: 2.35
- fold change (FC) [10]: 2.32
- fold change (FC) [11]: 2.28
- fold change (FC) [12]: 2.13
- fold change (FC) [13]: 2.03
- fold change (FC) [14]: 2
- fold change (FC) [15]: 1.97
- fold change (FC) [16]: 1.94
- fold change (FC) [17]: 1.94
- fold change (FC) [18]: 1.91
- fold change (FC) [19]: 1.89
- fold change (FC) [20]: 1.89
- fold change (FC) [21]: 1.88
- fold change (FC) [22]: 1.88
- fold change (FC) [23]: 1.85
- fold change (FC) [24]: 1.83
- fold change (FC) [25]: 1.83
- fold change (FC) [26]: 1.81
- fold change (FC) [27]: 1.81
- fold change (FC) [28]: 1.81
- fold change (FC) [29]: 1.8
- fold change (FC) [30]: 1.8
- fold change (FC) [31]: 1.81
- fold change (FC) [32]: 1.86
- fold change (FC) [33]: 1.9
- fold change (FC) [34]: 2.01
- fold change (FC) [35]: 2.01
- fold change (FC) [36]: 2.34
- fold change (FC) [37]: 2.34
- fold change (FC) [38]: 2.63
- fold change (FC) [39]: 3.64
- Activity [40]: Active
- IC50 [41]: 2600 nM
- viability at 10 µM [42]: 69.3%
